Source: ChEMBL document CHEMBL4689842, “EUbOPEN Chemogenomics Library wave 1” (2021)

Experiments:
Type in all cases: toxicity, cell-based
Fibroblast = experiment: Multiplex assay against human fibroblast
Outline: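 Imaging took place on a CQ1 microscope at 37°C and 5% CO2 once compound had been added to live cells stained at seeding with Hoechst33342, BioTracker Green Microtubule Cytoskeleton Dye, MitoTracker Red and Annexin V Alexa Fluor 680. CellPathfinder machine-learning gating classed cells as Hoechst high-intensity objects or normal cells, classed normal cells as having healthy, pyknosed or fragmented nuclei, and classed pyknosed cells as mitotic or apoptotic. Tubulin, mitochondrial-mass and membrane-permeability phenotypes are per cents of the healthy-nucleus cells.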

HEK-293T = experiment: Incucyte cell viability with HEK293T; details: human, 10 µM, compound concentration 10 uM; also: filed as whole numbers so only -1 and 0 and 1 occur
U2OS = experiment: Incucyte cell viability with U2OS; details: human, 10 µM, compound concentration 10 uM; also: filed as whole numbers so only -1 and 0 and 1 occur
[1] = 12 h, 1 µM, compound concentration 1 uM, replicate 1
[2] = 12 h, 1 µM, compound concentration 1 uM, replicate 2
[3] = 12 h, 10 µM, compound concentration 10 uM, replicate 1
[4] = 12 h, 10 µM, compound concentration 10 uM, replicate 2
[5] = 24 h, 1 µM, compound concentration 1 uM, replicate 1
[6] = 24 h, 1 µM, compound concentration 1 uM, replicate 2
[7] = 24 h, 10 µM, compound concentration 10 uM, replicate 1
[8] = 24 h, 10 µM, compound concentration 10 uM, replicate 2
[9] = 6 h, replicate number 1, timepoint 6 hours
[10] = 12 h, replicate number 1, timepoint 12 hours
[11] = 18 h, replicate number 1, timepoint 18 hours
[12] = 24 h, replicate number 1, timepoint 24 hours

## CC[C@H](Nc1ncnc2[nH]cnc12)c1nc2cccc(F)c2c(=O)n1-c1ccccc1 [IDELALISIB]
Fibroblast; [1]
  Population Apoptotic (%): 91%
  Population Fragmented Nuclei (%): 26%
  Population Healthy Nuclei (%): 56%
  Population Hoechst High Intensity Objects (%): 11%
  Population Membrane Permeable-Phenotype (%): 12%
  Population Mitochondria Different-Phenotype (%): 1%
  Population Mitotic Cells (%): 8%
  Population Normal (%): 88%
  Population Pyknosed Nuclei (%): 17%
  Population Tubulin-Different-Phenotype (%): 20%
  Total Cell Count: 222
Fibroblast; [2]
  Population Apoptotic (%): 50%
  Population Fragmented Nuclei (%): 56%
  Population Healthy Nuclei (%): 34%
  Population Hoechst High Intensity Objects (%): 30%
  Population Membrane Permeable-Phenotype (%): 6%
  Population Mitochondria Different-Phenotype (%): 26%
  Population Mitotic Cells (%): 50%
  Population Normal (%): 69%
  Population Pyknosed Nuclei (%): 9%
  Population Tubulin-Different-Phenotype (%): 53%
  Total Cell Count: 63
Fibroblast; [3]
  Population Apoptotic (%): 58%
  Population Fragmented Nuclei (%): 26%
  Population Healthy Nuclei (%): 59%
  Population Hoechst High Intensity Objects (%): 10%
  Population Membrane Permeable-Phenotype (%): 14%
  Population Mitochondria Different-Phenotype (%): 0%
  Population Mitotic Cells (%): 41%
  Population Normal (%): 89%
  Population Pyknosed Nuclei (%): 13%
  Population Tubulin-Different-Phenotype (%): 4%
  Total Cell Count: 199
Fibroblast; [4]
  Population Apoptotic (%): 50%
  Population Fragmented Nuclei (%): 58%
  Population Healthy Nuclei (%): 33%
  Population Hoechst High Intensity Objects (%): 34%
  Population Membrane Permeable-Phenotype (%): 18%
  Population Mitochondria Different-Phenotype (%): 31%
  Population Mitotic Cells (%): 50%
  Population Normal (%): 65%
  Population Pyknosed Nuclei (%): 8%
  Population Tubulin-Different-Phenotype (%): 25%
  Total Cell Count: 73
Fibroblast; [5]
  Population Apoptotic (%): 59%
  Population Fragmented Nuclei (%): 27%
  Population Healthy Nuclei (%): 54%
  Population Hoechst High Intensity Objects (%): 12%
  Population Mitochondria Different-Phenotype (%): 5%
  Population Mitotic Cells (%): 40%
  Population Normal (%): 87%
  Population Pyknosed Nuclei (%): 17%
  Population Tubulin-Different-Phenotype (%): 15%
  Total Cell Count: 211
Fibroblast; [6]
  Population Apoptotic (%): 40%
  Population Fragmented Nuclei (%): 56%
  Population Healthy Nuclei (%): 30%
  Population Hoechst High Intensity Objects (%): 35%
  Population Membrane Permeable-Phenotype (%): 0%
  Population Mitochondria Different-Phenotype (%): 25%
  Population Mitotic Cells (%): 60%
  Population Normal (%): 65%
  Population Pyknosed Nuclei (%): 12%
  Population Tubulin-Different-Phenotype (%): 33%
  Total Cell Count: 60
Fibroblast; [7]
  Population Apoptotic (%): 73%
  Population Fragmented Nuclei (%): 22%
  Population Healthy Nuclei (%): 59%
  Population Hoechst High Intensity Objects (%): 13%
  Population Membrane Permeable-Phenotype (%): 7%
  Population Mitochondria Different-Phenotype (%): 0%
  Population Mitotic Cells (%): 26%
  Population Normal (%): 86%
  Population Pyknosed Nuclei (%): 17%
  Population Tubulin-Different-Phenotype (%): 1%
  Total Cell Count: 221
Fibroblast; [8]
  Population Apoptotic (%): 0%
  Population Fragmented Nuclei (%): 70%
  Population Healthy Nuclei (%): 25%
  Population Hoechst High Intensity Objects (%): 22%
  Population Membrane Permeable-Phenotype (%): 26%
  Population Mitochondria Different-Phenotype (%): 6%
  Population Mitotic Cells (%): 100%
  Population Normal (%): 77%
  Population Pyknosed Nuclei (%): 5%
  Population Tubulin-Different-Phenotype (%): 33%
  Total Cell Count: 77
HEK-293T; [9]
  Growth Rate: 0
HEK-293T; [10]
  Growth Rate: 0
HEK-293T; [11]
  Growth Rate: 0
HEK-293T; [12]
  Growth Rate: 0
U2OS; 0 h, replicate number 1, timepoint 0 hours
  Growth Rate: 0
U2OS; [9]
  Growth Rate: 0
U2OS; [10]
  Growth Rate: 1
U2OS; 12 h, replicate number 2, timepoint 12 hours
  Growth Rate: 0
U2OS; [11]
  Growth Rate: 0
U2OS; [12]
  Growth Rate: 0
